Reference: ChEMBL document CHEMBL1126762, “Synthesis and anaerobic activity of novel 1-carba-1-dethiacephalosporins” (J Med Chem, 1993)
Converted amounts (≈) assume the structure as drawn.

Key:
[1] = test system: Prevotella melaninogenica; assay: Antibacterial activity against anaerobic Bacteroides melaninogenicus 2736; format: functional
Summary of the method: (§1)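 MIC by agar dilution following the NCCLS M11-A2 (2nd ed.) procedure for antimicrobial testing of anaerobic bacteria.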

Streptococcus pneumoniae = assay: Antibacterial activity against aerobic Streptococcus pneumoniae PARK; format: functional
Summary of the method: (§2)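 MIC by agar dilution following the NCCLS M7-A2 (2nd ed.) procedure for bacteria that grow aerobically.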

Pseudomonas aeruginosa = assay: Antibacterial activity against aerobic Pseudomonas aeruginosa X239 strain; format: functional; summary of the method: as §2
Clostridium septicum = assay: Antibacterial activity against anaerobic Clostridium septicum 1128; format: functional; summary of the method: as §1
[2] = Antibacterial activity against anaerobic Peptostreptococcus intermedius 1264; format: functional; summary of the method: as §1
Escherichia coli = assay: Antibacterial activity against aerobic Escherichia coli EC14; format: functional; summary of the method: as §2
Bacteroides fragilis [3] = assay: Antibacterial activity against anaerobic Bacteroides fragilis 1936B; format: functional; summary of the method: as §1
Klebsiella aerogenes = assay: Antibacterial activity against aerobic Enterobacter aerogenes C32; format: functional; summary of the method: as §2
[4] = test system: Prevotella melaninogenica; assay: Antibacterial activity against anaerobic Bacteroides melaninogenicus 1856/28; format: functional; summary of the method: as §1
Anaerococcus prevotii = assay: Antibacterial activity against anaerobic Peptococcus prevoti 1281; format: functional; summary of the method: as §1
Eikenella corrodens = assay: Antibacterial activity against anaerobic Bacteroides corrodens 1874; format: functional; summary of the method: as §1
[5] = Antibacterial activity against anaerobic Eubacterium aerofaciens 1235; format: functional; conditions: Collinsella aerofaciens; summary of the method: as §1
Bacteroides fragilis [6] = assay: Antibacterial activity against anaerobic Bacteroides fragilis 111; format: functional; summary of the method: as §1
[7] = Antibacterial activity against anaerobic Fusobacterium symbiosum 1470; format: functional, fusobacterium symbosium; summary of the method: as §1
Cutibacterium acnes = assay: Antibacterial activity against anaerobic Propionibacterium acnes 79; format: functional; summary of the method: as §1
Phocaeicola vulgatus = assay: Antibacterial activity against anaerobic Bacteroides vulgatus 1211; format: functional; summary of the method: as §1
Clostridium perfringens = assay: Antibacterial activity against anaerobic Clostridium perfringens 81; format: functional
Summary of the method: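 Agar dilution MIC following NCCLS document M11-A2 (Vol. 10, no. 15), the method for antimicrobial testing of anaerobic bacteria; value reported as minimum inhibitory concentration.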

[8] = test system: Staphylococcus epidermidis; assay: Antibacterial activity against aerobic Staphylococcus epidermidis 222; format: functional; summary of the method: as §2
Staphylococcus aureus = assay: Antibacterial activity against aerobic Staphylococcus aureus X1.1 strain; format: functional; summary of the method: as §2
[9] = Antibacterial activity against anaerobic Peptococcus asaccharolyticus 1302; format: functional; conditions: Peptoniphilus asaccharolyticus; summary of the method: as §1
[10] = test system: Bacteroides thetaiotaomicron; assay: Antibacterial activity against anaerobic Bacteroides thetaiotaomicron 1438; format: functional; summary of the method: as §1
Klebsiella pneumoniae = assay: Antibacterial activity against aerobic Klebsiella pneumoniae X26; format: functional; summary of the method: as §2
Bacteroides fragilis [11] = assay: Antibacterial activity against anaerobic Bacteroides fragilis 1877; format: functional; summary of the method: as §1
[12] = test system: Peptostreptococcus anaerobius; assay: Antibacterial activity against anaerobic Peptostreptococcus anaerobius 1451; format: functional; summary of the method: as §1
Clostridioides difficile = assay: Antibacterial activity against anaerobic Clostridium difficile 2994 strain; format: functional; summary of the method: as §1
Haemophilus influenzae = assay: Antibacterial activity against aerobic Haemophilus influenzae RES 76; format: functional; summary of the method: as §2
[13] = test system: Fusobacterium necrophorum; assay: Antibacterial activity against anaerobic Fusobacterium necrophorum 6054A; format: functional; summary of the method: as §1

| Compound | MIC [1] | MIC (Streptococcus pneumoniae) | MIC (Pseudomonas aeruginosa) | MIC (Clostridium septicum) | MIC [2] | MIC (Escherichia coli) | MIC (Bacteroides fragilis [3]) | MIC (Klebsiella aerogenes) | MIC [4] | MIC (Anaerococcus prevotii) | MIC (Eikenella corrodens) | MIC [5] | MIC (Bacteroides fragilis [6]) | MIC [7] | MIC (Cutibacterium acnes) | MIC (Phocaeicola vulgatus) | MIC (Clostridium perfringens) | MIC [8] | MIC (Staphylococcus aureus) | MIC [9] | other results |
| --- | --- | --- | --- | --- | --- | --- | --- | --- | --- | --- | --- | --- | --- | --- | --- | --- | --- | --- | --- | --- | --- |
| CO/N=C(\C(=O)N[C@@H]1C(=O)N2C(C(=O)O)=C(Sc3ncc(C(F)(F)F)s3)CC[C@H]12)c1csc(N)n1 | 32 µg/mL (≈ 58.3 µM) | 0.008 µg/mL (≈ 0.0146 µM) | 128 µg/mL (≈ 233 µM) | 0.5 µg/mL (≈ 0.911 µM) | 0.015 µg/mL (≈ 0.0273 µM) | 0.25 µg/mL (≈ 0.456 µM) | 128 µg/mL (≈ 233 µM) | 0.5 µg/mL (≈ 0.911 µM) | 0.125 µg/mL (≈ 0.228 µM) | 0.5 µg/mL (≈ 0.911 µM) | 128 µg/mL (≈ 233 µM) | 16 µg/mL (≈ 29.2 µM) | 128 µg/mL (≈ 233 µM) | 2 µg/mL (≈ 3.65 µM) | 0.008 µg/mL (≈ 0.0146 µM) | 8 µg/mL (≈ 14.6 µM) | 0.06 µg/mL (≈ 0.109 µM) | 1 µg/mL (≈ 1.82 µM) | 0.25 µg/mL (≈ 0.456 µM) | 0.125 µg/mL (≈ 0.228 µM) | MIC [10]: 4 µg/mL (≈ 7.29 µM); MIC (Klebsiella pneumoniae): 0.03 µg/mL (≈ 0.0547 µM); MIC (Bacteroides fragilis [11]): 4 µg/mL (≈ 7.29 µM); MIC [12]: 0.5 µg/mL (≈ 0.911 µM); MIC (Clostridioides difficile): 0.06 µg/mL (≈ 0.109 µM); MIC (Haemophilus influenzae): 0.06 µg/mL (≈ 0.109 µM); MIC [13]: 0.25 µg/mL (≈ 0.456 µM) |
| CO/N=C(\C(=O)N[C@@H]1C(=O)N2C(C(=O)O)=C(Sc3ncc([N+](=O)[O-])s3)CC[C@H]12)c1csc(N)n1 | 4 µg/mL (≈ 7.61 µM) | 0.008 µg/mL (≈ 0.0152 µM) | > 128 µg/mL | ≤ 0.5 µg/mL | ≤ 0.5 µg/mL | 0.5 µg/mL (≈ 0.951 µM) | 4 µg/mL (≈ 7.61 µM) | 2 µg/mL (≈ 3.81 µM) | 4 µg/mL (≈ 7.61 µM) | ≤ 0.5 µg/mL | 8 µg/mL (≈ 15.2 µM) | 8 µg/mL (≈ 15.2 µM) | 8 µg/mL (≈ 15.2 µM) | 1 µg/mL (≈ 1.9 µM) | ≤ 0.5 µg/mL | 2 µg/mL (≈ 3.81 µM) | 2 µg/mL (≈ 3.81 µM) | 0.5 µg/mL (≈ 0.951 µM) | 0.125 µg/mL (≈ 0.238 µM) | ≤ 0.5 µg/mL | MIC [10]: ≤ 0.5 µg/mL; MIC (Klebsiella pneumoniae): 0.125 µg/mL (≈ 0.238 µM); MIC (Bacteroides fragilis [11]): 2 µg/mL (≈ 3.81 µM); MIC [12]: ≤ 0.5 µg/mL; MIC (Clostridioides difficile): 2 µg/mL (≈ 3.81 µM); MIC (Haemophilus influenzae): 0.06 µg/mL (≈ 0.114 µM); MIC [13]: ≤ 0.5 µg/mL |
| CO/N=C(\C(=O)N[C@@H]1C(=O)N2C(C(=O)O)=C(Sc3ncc(S(C)(=O)=O)s3)CC[C@H]12)c1csc(N)n1 | 32 µg/mL (≈ 57.3 µM) | 0.008 µg/mL (≈ 0.0143 µM) | > 128 µg/mL | 16 µg/mL (≈ 28.6 µM) | 0.03 µg/mL (≈ 0.0537 µM) | 0.06 µg/mL (≈ 0.107 µM) | > 128 µg/mL | 0.25 µg/mL (≈ 0.448 µM) | 0.125 µg/mL (≈ 0.224 µM) | 0.25 µg/mL (≈ 0.448 µM) | > 128 µg/mL | 32 µg/mL (≈ 57.3 µM) | > 128 µg/mL | 8 µg/mL (≈ 14.3 µM) | 0.03 µg/mL (≈ 0.0537 µM) | 16 µg/mL (≈ 28.6 µM) | 0.25 µg/mL (≈ 0.448 µM) | 1 µg/mL (≈ 1.79 µM) | 0.25 µg/mL (≈ 0.448 µM) | 0.25 µg/mL (≈ 0.448 µM) | MIC [10]: 2 µg/mL (≈ 3.58 µM); MIC (Klebsiella pneumoniae): 0.03 µg/mL (≈ 0.0537 µM); MIC (Bacteroides fragilis [11]): 32 µg/mL (≈ 57.3 µM); MIC [12]: 0.5 µg/mL (≈ 0.895 µM); MIC (Clostridioides difficile): 0.125 µg/mL (≈ 0.224 µM); MIC (Haemophilus influenzae): 0.015 µg/mL (≈ 0.0269 µM); MIC [13]: 0.008 µg/mL (≈ 0.0143 µM) |
